Compound activity deposited in PubChem BioAssay by Johns Hopkins Ion Channel Center.
Hits are enriched below; roughly 3.5% of the tested compounds scored in any of these assays.
RGS4 act: RGS4 potentiators or activators, primary screen, cell-based, HEK293 M3R inducible RGS4, calcium flux; carbachol calcium flux Fluo4; stronger effect = lower value; B-score at 10 µM; 310,000 compounds, 0.92% hits;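 active = B-score of the integrated calcium signal more than 4 SD below the library mean, with starting fluorescence not abnormally high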;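 note: negative B-score means reduced calcium response which marks RGS4 activation or potentiation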
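test system = M3R-expressing HEK293 line, RGS4 induced by doxycycline | probe or stimulus = carbachol at ECmax as muscarinic agonist stimulus | timing = dye loading 30 min 37 °C, buffer rest 30 min RT | signal = calcium dye Fluo4 fluorescence | evaluation = B score from integrated fluorescence ratio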
MrgX1 allo act: positive allosteric modulators of MrgX1, primary screen, HEK293 cells, Fluo-4 calcium flux. Mas-related G-protein coupled receptor member X1 (Homo sapiens), Q96LB2. FDSS; stronger effect = higher value. B-score at 10 µM. 310,000 compounds, 0.63% hits;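 active = plate-corrected calcium response at least 3 library SD above typical, normal starting fluorescence, not activating the receptor alone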;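 note: compound read alongside a low EC10 to EC30 dose of BAM8-22 agonist; peak minus trough fluorescence over baseline measured at the second addition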
Target sequence (Q96LB2 whole entry, looked up): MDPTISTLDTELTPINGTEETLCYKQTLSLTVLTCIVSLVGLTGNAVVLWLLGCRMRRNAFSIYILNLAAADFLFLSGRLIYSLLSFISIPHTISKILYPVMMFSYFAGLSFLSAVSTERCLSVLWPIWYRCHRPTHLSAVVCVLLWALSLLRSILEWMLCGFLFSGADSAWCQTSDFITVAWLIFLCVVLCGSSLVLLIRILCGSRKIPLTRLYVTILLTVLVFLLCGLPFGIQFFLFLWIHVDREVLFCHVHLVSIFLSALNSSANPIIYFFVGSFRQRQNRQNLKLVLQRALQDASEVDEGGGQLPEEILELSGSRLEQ
MrgX1 ag: agonists of human MrgX1 receptor, primary screen, HEK293 cells, Fluo-4 calcium flux | Mas-related G-protein coupled receptor member X1 (Homo sapiens), Q96LB2 | Fluo-4 calcium fluorescence, agonist mode; stronger effect = higher value | B-score at 10 µM | 310,000 compounds, 0.44% hits;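 active = calcium response B-score plate-corrected fluorescence ratio at least 3 library SD, with starting fluorescence B-score inside 5 SD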
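Assay system: stable human MrgX1 HEK293 cell line. Quantity: 15,000 cells per well. Schedule: cells plated overnight, dye loaded 0.5 h 37 °C, 0.5 h room temperature. Detection: Fluo-4 NW calcium-flux fluorescence, kinetic read. Read-out basis: peak-minus-minimum fluorescence over baseline, converted to B scores. Control set: positive and negative control wells on each plate.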
MrgX1 antag: antagonists of human MrgX1 receptor, primary screen, HEK293 cells, Fluo-4 calcium flux. BAM8-22 antagonism; stronger effect = lower value. B-score at 10 µM. 310,000 compounds, 1.3% hits;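 active = calcium-response B-score plate-corrected more than 3 library SD below zero, starting fluorescence within 5 deviations, no agonist response on first addition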;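 note: peak minus trough fluorescence over baseline after final BAM8-22 challenge near maximal dose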
RGS4 block: RGS4 inhibitors, primary screen, cell-based, HEK293 M3R inducible RGS4, calcium flux; B-score at 10 µM; AID 463165, 2010; 310,000 compounds, 0.45% hits; Regulator of G-protein signaling 4 (Homo sapiens), P49798; Fluo-4 calcium flux; stronger effect = higher value; triggered by carbachol at its EC20;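 active = B-score, a plate-corrected calcium signal, over three deviations above library mean, with baseline fluorescence within five deviations of library mean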;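 note: RGS4 expression induced by doxycycline in cells with stable M3 receptor; B-score is computed from the integrated fluorescence ratio over baseline after carbachol; higher B-score means a larger calcium signal and so more RGS4 inhibition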
Target sequence (P49798 whole entry, looked up): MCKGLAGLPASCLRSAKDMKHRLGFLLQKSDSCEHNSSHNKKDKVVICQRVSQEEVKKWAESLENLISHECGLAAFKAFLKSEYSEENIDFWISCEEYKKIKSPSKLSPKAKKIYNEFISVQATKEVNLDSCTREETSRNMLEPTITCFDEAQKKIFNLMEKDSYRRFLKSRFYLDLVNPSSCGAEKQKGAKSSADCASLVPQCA
MrgX1 antag conf: MrgX1 receptor antagonists, duplicate retest, confirmation, HEK293 cells, Fluo-4 calcium flux. shares compounds with MrgX1 antag. BAM8-22 calcium flux; stronger effect = lower value. remaining BAM8-22 calcium response % of control (stronger effect = lower value), % at 10 µM. 2,300 compounds, 19% hits;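 active = remaining agonist calcium response no higher than 100% minus 3 SD of agonist-only control wells, with starting fluorescence near control levels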;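 note: agonist BAM8-22 given at a near maximal EC90 to ECmax level; peak minus minimum fluorescence divided by baseline after agonist addition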
HEK293 Ca flux: nonspecific calcium signal in parental HEK293, confirmation, counter-screen for MrgX1 antagonist project, parental HEK293 cells, Fluo-4 calcium flux. shares compounds with MrgX1 antag. Fluo-4 calcium fluorescence, FDSS. fluorescence ratio F(max-min)/F0 at 10 µM. 4,000 compounds, 2% hits. AID 624111, 2012;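 active = duplicate-averaged calcium fluorescence ratio at least three times the standard deviation of buffer wells, a nonspecific response in parental cells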
HEK293 Ca counter: calcium response in parental HEK293 cells, primary screen, counter-screen for MrgX1 allosteric activator project, cell-based, Fluo-4 calcium flux, duplicate; 4,000 compounds, 0.4% hits; shares compounds with MrgX1 antag; AID 624114, 2012; Fluo-4 fluorescence ratio; stronger effect = higher value; fluorescence ratio F(max-min)/F0 at 10 µM;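 active = calcium fluorescence ratio, averaged over duplicates, at least 3 SD of the buffer-well ratio, meaning a nonspecific response in receptor-free cells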;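 note: untransfected parental HEK293 lacking MrgX1 used as counterscreen for MrgX1 allosteric activators; fluorescence change taken during the second addition on a kinetic imager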
HEK293 Ca cntr2: calcium response in parental HEK293 cells, primary screen, counter-screen for MrgX1 agonist project, cell-based, Fluo-4 calcium flux, duplicate, agonist mode. shares compounds with MrgX1 antag. Fluo-4 calcium fluorescence (FDSS); stronger effect = higher value. fluorescence ratio F(max-min)/F0 at 10 µM. 4,000 compounds, 8.7% hits. AID 624115, 2012;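 active = calcium fluorescence ratio at least three times the spread of buffer wells, meaning a non-specific response in parental cells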
Numbers stand for hits.

For CCN(CC)C(=O)CSc1nc(OC)cc(=O)[nH]1 the results were RGS4 act inactive, MrgX1 allo act inactive, MrgX1 ag inactive, MrgX1 antag -9.48, RGS4 block inactive, MrgX1 antag conf inactive, HEK293 Ca flux inactive, HEK293 Ca counter inactive and HEK293 Ca cntr2 52.6.
`COc1ccc(C(CCN(Cc2ccc(OC)c(OC)c2)C(C)=O)c2ccccc2)cc1` (centres undefined) gave RGS4 act inactive, MrgX1 allo act inactive, MrgX1 ag inactive, MrgX1 antag inactive and RGS4 block inactive.
`COCC(=O)N1CCN(c2nc3ccccc3o2)CC1` gave RGS4 act inactive, MrgX1 allo act inactive, MrgX1 ag inactive, MrgX1 antag -4.5, RGS4 block inactive, MrgX1 antag conf inactive, HEK293 Ca flux inactive, HEK293 Ca counter inactive and HEK293 Ca cntr2 inactive.
`Nn1c(SCC(=O)N2CCOCC2)nnc1-c1ccccc1Cl` gave RGS4 act inactive, MrgX1 allo act inactive, MrgX1 ag inactive, MrgX1 antag -6.2, RGS4 block inactive, MrgX1 antag conf 74%, HEK293 Ca flux inactive, HEK293 Ca counter inactive and HEK293 Ca cntr2 inactive.
For O=C(Nc1ccccc1-c1nc2ccccc2s1)C1=COCCO1 the results were RGS4 act inactive, MrgX1 allo act inactive, MrgX1 ag inactive, MrgX1 antag inactive and RGS4 block inactive.
For COc1ccc(CCNC(=O)C2CCCN2S(=O)(=O)c2ccc(F)cc2)cc1OC (centres undefined) the results were RGS4 act inactive, MrgX1 allo act inactive, MrgX1 ag inactive, MrgX1 antag -9, RGS4 block inactive, MrgX1 antag conf inactive, HEK293 Ca flux inactive, HEK293 Ca counter inactive and HEK293 Ca cntr2 inactive.
`Cc1cccc(-n2nc3c(c2NC(=O)c2ccc4c(c2)OCO4)CS(=O)(=O)C3)c1C` gave RGS4 act inactive, MrgX1 allo act inactive, MrgX1 ag inactive, MrgX1 antag inactive and RGS4 block inactive.
For Cn1c(=O)c2c(ncn2CCN(CCO)Cc2ccccc2)n(C)c1=O the results were RGS4 act inactive, MrgX1 allo act inactive, MrgX1 ag inactive, MrgX1 antag -6.7, RGS4 block inactive, MrgX1 antag conf 81%, HEK293 Ca flux inactive, HEK293 Ca counter inactive and HEK293 Ca cntr2 inactive.
`O=C1O/C(=C/c2ccccc2)N=C1c1ccccc1` gave RGS4 act inactive, MrgX1 allo act inactive, MrgX1 ag inactive, MrgX1 antag -5, RGS4 block inactive, MrgX1 antag conf inactive, HEK293 Ca flux inactive, HEK293 Ca counter inactive and HEK293 Ca cntr2 inactive.
CCC(CC)C(=O)Nc1cccc(C(=O)N2CCCCCC2)c1 was read as RGS4 act inactive, MrgX1 allo act inactive, MrgX1 ag inactive, MrgX1 antag inactive and RGS4 block inactive.
For CCOc1ccc(NC(=O)C2C3CCC4C(CCC32)C4(Cl)Cl)cc1 (centres undefined) the results were RGS4 act inactive, MrgX1 allo act inactive, MrgX1 ag inactive, MrgX1 antag inactive and RGS4 block inactive.
Screening CC(Sc1ccsc1[N+](=O)[O-])C(=O)NCCc1ccc(Cl)cc1 (centres undefined) returned RGS4 act inactive, MrgX1 allo act inactive, MrgX1 ag inactive, MrgX1 antag inactive and RGS4 block inactive.
For CC(C)OCCCNC(=O)c1cc2c(=O)n(C)c3ccccc3c2n1C the results were RGS4 act inactive, MrgX1 allo act inactive, MrgX1 ag inactive, MrgX1 antag inactive and RGS4 block inactive.
O=C(Nc1nc(-c2ccccc2)cs1)c1ccc(=O)[nH]c1 was read as RGS4 act inactive, MrgX1 allo act inactive, MrgX1 ag inactive, MrgX1 antag -4.8, RGS4 block inactive, MrgX1 antag conf inactive, HEK293 Ca flux inactive, HEK293 Ca counter inactive and HEK293 Ca cntr2 inactive.
Screening Cn1cc(CNC(=O)C2CCC(=O)N(Cc3ccccc3F)C2)cn1 (centres undefined) returned RGS4 act inactive, MrgX1 allo act inactive, MrgX1 ag inactive, MrgX1 antag -4.74, RGS4 block inactive, MrgX1 antag conf inactive, HEK293 Ca flux inactive, HEK293 Ca counter inactive and HEK293 Ca cntr2 inactive.
CCn1c(C)nc2cc(C(=O)NNC(=S)Nc3ccccc3)ccc21 was read as RGS4 act inactive, MrgX1 allo act inactive, MrgX1 ag inactive, MrgX1 antag inactive and RGS4 block inactive.
Screening COc1ccc(/C=N/n2cnn(Cc3ccccc3Cl)c2=S)cc1 returned RGS4 act inactive, MrgX1 allo act inactive, MrgX1 ag inactive, MrgX1 antag inactive and RGS4 block inactive.
For Cc1ccc2cc(NC(=O)c3ccccc3C)ccc2n1 the results were RGS4 act inactive, MrgX1 allo act inactive, MrgX1 ag inactive, MrgX1 antag inactive and RGS4 block inactive.
CCc1ccc(N(CC)C(=O)Cc2c(C(=O)O)n(C)c3ccccc23)cc1 was read as RGS4 act inactive, MrgX1 allo act inactive, MrgX1 ag inactive, MrgX1 antag -6.6, RGS4 block inactive, MrgX1 antag conf inactive, HEK293 Ca flux inactive, HEK293 Ca counter inactive and HEK293 Ca cntr2 inactive.
`CCc1ccc(C(C(=O)NC2CCCCC2)N(C(=O)c2csnn2)C2CC2)cc1` (centres undefined) gave RGS4 act inactive, MrgX1 allo act inactive, MrgX1 ag inactive, MrgX1 antag inactive and RGS4 block inactive.
Screening CCC(c1n[nH]c(=S)n1-c1ccccc1)N(C)C (centres undefined) returned RGS4 act inactive, MrgX1 allo act inactive, MrgX1 ag inactive, MrgX1 antag inactive and RGS4 block inactive.
For CC(C)N(Cc1nccn1C)C(=O)CC1C(=O)NCCN1Cc1ccc(F)c(F)c1 (centres undefined) the results were RGS4 act inactive, MrgX1 allo act inactive, MrgX1 ag inactive, MrgX1 antag -6.46, RGS4 block inactive, MrgX1 antag conf 72.1%, HEK293 Ca flux inactive, HEK293 Ca counter inactive and HEK293 Ca cntr2 inactive.
